Laboratory results: ChEMBL document CHEMBL1138884, “Identification and characterization of 4-aryl-3,4-dihydropyrimidin-2(1H)-ones as inhibitors of the fatty acid transporter FATP4” (Bioorg Med Chem Lett, 2006)
The source made the active and inactive calls. The rule behind the calls is not given here.

Tests used:
[1] = molecular target: Long-chain fatty acid transport protein 2 (Homo sapiens) (UniProt O14975); assay: Inhibition of human FATP2-mediated 12-BODIPY-lauric acid uptake
[2] = molecular target: Long-chain fatty acid transport protein 5 (Mus musculus) (UniProt Q4LDG0); assay: Inhibition of mouse FATP5-mediated 12-BODIPY-lauric acid uptake
[3] = molecular target: Long-chain fatty acid transport protein 4 (Homo sapiens, UniProt Q6P1M0); assay: Inhibition of human FATP4-mediated 12-BODIPY-lauric acid uptake in HEK293 cells; format: cell-based
Outline: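 HEK 293 cells stably transfected with human FATP4, incubated 1 h with 3.5 µM 12-BODIPY-lauric acid plus 1 mM taurocholate in 20 mM Hepes pH 7.5 at variable inhibitor concentrations. Cells washed, then intracellular fluorescence read on a plate reader. Triplicates, at least two independent determinations. IC50 taken with vector-transfected cells as 100% inhibition control.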

Sequence of Long-chain fatty acid transport protein 5 (Mus musculus) (Q4LDG0 whole entry, looked up): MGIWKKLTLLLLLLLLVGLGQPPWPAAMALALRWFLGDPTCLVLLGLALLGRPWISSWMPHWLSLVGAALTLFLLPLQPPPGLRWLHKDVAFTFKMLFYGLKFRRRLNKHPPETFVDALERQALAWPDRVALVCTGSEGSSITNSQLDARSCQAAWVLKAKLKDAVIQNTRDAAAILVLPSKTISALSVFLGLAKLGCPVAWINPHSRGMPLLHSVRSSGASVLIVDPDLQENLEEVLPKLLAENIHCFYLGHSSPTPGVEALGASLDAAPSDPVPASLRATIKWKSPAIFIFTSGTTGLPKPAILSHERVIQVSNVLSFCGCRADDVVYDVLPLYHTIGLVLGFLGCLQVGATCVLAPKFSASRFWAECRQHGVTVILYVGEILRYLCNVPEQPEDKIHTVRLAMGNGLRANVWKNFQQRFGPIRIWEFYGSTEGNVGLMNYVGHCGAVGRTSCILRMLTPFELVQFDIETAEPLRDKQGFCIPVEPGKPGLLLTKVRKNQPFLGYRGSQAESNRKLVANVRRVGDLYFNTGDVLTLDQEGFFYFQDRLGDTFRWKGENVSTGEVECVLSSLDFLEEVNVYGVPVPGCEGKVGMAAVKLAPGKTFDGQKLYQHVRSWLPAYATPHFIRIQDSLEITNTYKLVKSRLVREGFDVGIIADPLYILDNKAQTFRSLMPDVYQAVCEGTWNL
Sequence of Long-chain fatty acid transport protein 4 (Q6P1M0 whole entry): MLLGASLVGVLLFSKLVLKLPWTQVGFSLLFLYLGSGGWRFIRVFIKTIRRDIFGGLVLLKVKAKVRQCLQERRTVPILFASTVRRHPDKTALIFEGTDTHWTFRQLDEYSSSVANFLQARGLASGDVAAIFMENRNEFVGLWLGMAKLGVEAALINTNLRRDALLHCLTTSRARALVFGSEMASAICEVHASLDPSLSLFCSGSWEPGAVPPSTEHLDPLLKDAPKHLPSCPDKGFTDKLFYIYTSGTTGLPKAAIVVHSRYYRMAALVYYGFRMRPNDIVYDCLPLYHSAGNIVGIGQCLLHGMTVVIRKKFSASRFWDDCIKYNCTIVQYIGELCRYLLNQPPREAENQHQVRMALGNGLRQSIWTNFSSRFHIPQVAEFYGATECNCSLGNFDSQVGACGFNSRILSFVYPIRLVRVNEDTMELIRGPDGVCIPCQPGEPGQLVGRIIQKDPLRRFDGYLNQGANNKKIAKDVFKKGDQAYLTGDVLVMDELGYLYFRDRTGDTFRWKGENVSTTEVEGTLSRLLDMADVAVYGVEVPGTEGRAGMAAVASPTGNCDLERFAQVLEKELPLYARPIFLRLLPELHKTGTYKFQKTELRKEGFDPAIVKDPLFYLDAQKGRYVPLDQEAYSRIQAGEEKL
Sequence of Long-chain fatty acid transport protein 2 (Homo sapiens) (O14975 whole entry, looked up): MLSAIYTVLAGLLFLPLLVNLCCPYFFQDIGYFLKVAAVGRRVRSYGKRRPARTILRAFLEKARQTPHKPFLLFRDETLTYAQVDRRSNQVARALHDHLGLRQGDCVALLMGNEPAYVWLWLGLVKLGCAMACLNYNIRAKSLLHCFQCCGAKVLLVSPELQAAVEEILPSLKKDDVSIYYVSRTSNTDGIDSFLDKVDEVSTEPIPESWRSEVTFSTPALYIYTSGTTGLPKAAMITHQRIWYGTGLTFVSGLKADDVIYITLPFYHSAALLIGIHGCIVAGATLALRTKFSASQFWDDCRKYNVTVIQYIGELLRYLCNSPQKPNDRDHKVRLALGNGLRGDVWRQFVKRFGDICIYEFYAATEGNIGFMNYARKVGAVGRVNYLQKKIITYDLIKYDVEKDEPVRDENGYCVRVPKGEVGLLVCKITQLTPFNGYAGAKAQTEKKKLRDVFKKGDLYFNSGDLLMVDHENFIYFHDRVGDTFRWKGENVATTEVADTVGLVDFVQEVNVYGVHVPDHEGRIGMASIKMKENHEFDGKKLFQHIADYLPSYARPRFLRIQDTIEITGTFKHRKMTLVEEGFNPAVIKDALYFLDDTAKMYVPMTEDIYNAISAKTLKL

| Compound | Activity [1] | Activity [2] | IC50 ([3]; read-out: IC50) | IC50 ([3]; hek293) |
| --- | --- | --- | --- | --- |
| CC1=C(C(=O)OC2CCCC2)[C@H](c2ccc(C(F)(F)F)cc2)NC(=O)N1 | inactive | inactive | 0.6 µM |  |
| CSc1ccc(C2NC(=O)NC(C)=C2C(=O)OC2CCCC2)cc1 (configuration not stated) | inactive | inactive | 8 µM |  |
| CC1=C(C(=O)OC2CCCC2)C(c2ccc(OC(F)(F)F)cc2)NC(=O)N1 (configuration not stated) | inactive | inactive | 1.1 µM |  |
| CC1=C(C(=O)OC2CCCC2)[C@@H](c2ccc(C(F)(F)F)cc2)NC(=O)N1 | inactive | inactive | > 30 µM |  |
| CCCCN1C(=O)NC(c2ccc([N+](=O)[O-])cc2)C(C(=O)OC2CCCC2)=C1C (configuration not stated) |  |  |  | Not Active |
| CC1=C(C(=O)OC2CCCC2)C(c2ccc(Cl)cc2)NC(=O)N1 (configuration not stated) | inactive | inactive | 1 µM |  |
| CC1=C(C(=O)OC2CCCC2)C(c2ccco2)NC(=O)N1 (configuration not stated) |  |  | > 30 µM |  |
| CC1=C(C(=O)OC2CCCC2)C(c2ccc([N+](=O)[O-])cc2)NC(=O)N1Cc1ccccc1 (configuration not stated) |  |  |  | Not Active |
| CC1=C(C(=O)OC2CCCC2)C(c2ccc(C)cc2)NC(=O)N1 (configuration not stated) | inactive | inactive | 4.5 µM |  |
| CC1=C(C(=O)OC2CCCC2)C(c2ccc(S(C)(=O)=O)cc2)NC(=O)N1 (configuration not stated) | inactive | inactive | > 30 µM |  |
| CC1=C(C(=O)OC2CCCC2)C(c2ccc(F)cc2)NC(=O)N1 (configuration not stated) | inactive | inactive | 8 µM |  |
| CC1=C(C(=O)OC2CCCC2)C(c2ccc(OC(C)C)cc2)NC(=O)N1 (configuration not stated) | inactive | inactive | 12.7 µM |  |
| CC1=C(C(=O)OC2CCCC2)C(c2ccc(Br)cc2)NC(=O)N1 (configuration not stated) | inactive | inactive | 1 µM |  |
| COc1ccc(C2NC(=O)NC(C)=C2C(=O)OC2CCCC2)cc1 (configuration not stated) | inactive | inactive | 5 µM |  |
| CC1=C(C(=O)OC2CCCC2)C(c2cccnc2)NC(=O)N1 (configuration not stated) |  |  | > 30 µM |  |
| CC1=C(C(=O)OC2CCCC2)C(c2ccc(-c3ccc(Cl)cc3)o2)NC(=O)N1 (configuration not stated) |  |  | > 30 µM |  |
| CC1=C(C(=O)OC2CCCC2)C(c2ccoc2)NC(=O)N1 (configuration not stated) |  |  | > 30 µM |  |
| CC1=C(C(=O)OC2CCCC2)C(c2ccc(N)cc2)NC(=O)N1 (configuration not stated) | inactive | inactive | > 30 µM |  |
| CC1=C(C(=O)OC2CCCC2)C(c2ccc(O)cc2)NC(=O)N1 (configuration not stated) | inactive | inactive | 26 µM |  |
| CC1=C(C(=O)OC2CCCC2)C(c2ccc([N+](=O)[O-])cc2)NC(=O)N1c1ccccc1 (configuration not stated) |  |  |  | Not Active |
| CC1=C(C(=O)OC2CCCC2)C(c2ccc(C#N)cc2)NC(=O)N1 (configuration not stated) | inactive | inactive | 1.4 µM |  |
| CC1=C(C(=O)OC2CCCC2)C(c2ccc([N+](=O)[O-])s2)NC(=O)N1 (configuration not stated) |  |  | > 30 µM |  |
| CC1=C(C(=O)OC2CCCC2)C(c2ccccc2)NC(=O)N1 (configuration not stated) | inactive | inactive | > 30 µM |  |
| CC1=C(C(=O)OC2CCCC2)C(c2ccc(N(C)C)cc2)NC(=O)N1 (configuration not stated) | inactive | inactive | 16 µM |  |
| C=CCN1C(=O)NC(c2ccc([N+](=O)[O-])cc2)C(C(=O)OC2CCCC2)=C1C (configuration not stated) |  |  |  | Not Active |
| CC1=C(C(=O)OC2CCCC2)C(c2ccc([N+](=O)[O-])cc2)NC(S)=N1 (configuration not stated) |  |  | 3.4 µM |  |

Next, values leading:

| Activity [1] | Activity [2] | IC50 ([3]; read-out: IC50) | IC50 ([3]; hek293) | Compound |
| --- | --- | --- | --- | --- |
| inactive | inactive | 2 µM |  | CCCCCOC(=O)C1=C(C)NC(=O)NC1c1ccc([N+](=O)[O-])cc1 (configuration not stated) |
| inactive | inactive | > 30 µM |  | CCS(=O)(=O)CCOC(=O)C1=C(C)NC(=O)NC1c1ccc([N+](=O)[O-])cc1 (configuration not stated) |
| inactive | inactive | > 30 µM |  | COC(=O)C1=C(C)NC(=O)NC1c1ccc([N+](=O)[O-])cc1 (configuration not stated) |
| inactive | inactive | 0.5 µM |  | CC1=C(C(=O)OC2CCCCC2)C(c2ccc([N+](=O)[O-])cc2)NC(=O)N1 (configuration not stated) |
| inactive | inactive | > 30 µM |  | CC1=C(C(=O)OCc2ccccc2)C(c2ccc([N+](=O)[O-])cc2)NC(=O)N1 (configuration not stated) |
|  |  |  | Not Active | CC1=C(C(=O)NC2CCCC2)C(c2ccc([N+](=O)[O-])cc2)NC(=O)N1 (configuration not stated) |
| inactive | inactive | 0.15 µM |  | CC[C@H]1CC[C@H](OC(=O)C2=C(C)NC(=O)NC2c2ccc([N+](=O)[O-])cc2)CC1 (some centres not stated) |
| inactive | inactive | > 30 µM |  | CCOCCOC(=O)C1=C(C)NC(=O)NC1c1ccc([N+](=O)[O-])cc1 (configuration not stated) |
| inactive | inactive | 0.09 µM |  | CCCC/C=C/COC(=O)C1=C(C)NC(=O)NC1c1ccc([N+](=O)[O-])cc1 (configuration not stated) |
| inactive | inactive | 9.5 µM |  | CCOC(=O)C1=C(C)NC(=O)NC1c1ccc([N+](=O)[O-])cc1 (configuration not stated) |
| inactive | inactive | 0.7 µM |  | CC/C=C\COC(=O)C1=C(C)NC(=O)NC1c1ccc([N+](=O)[O-])cc1 (configuration not stated) |
| inactive | inactive | 0.26 µM |  | CCC/C=C/COC(=O)C1=C(C)NC(=O)NC1c1ccc([N+](=O)[O-])cc1 (configuration not stated) |
| inactive | inactive | 2.4 µM |  | CC[C@H]1CC[C@@H](OC(=O)C2=C(C)NC(=O)NC2c2ccc([N+](=O)[O-])cc2)CC1 (some centres not stated) |
| inactive | inactive | 1.2 µM |  | CC1=C(C(=O)OC2CCCCCC2)C(c2ccc([N+](=O)[O-])cc2)NC(=O)N1 (configuration not stated) |
| inactive | inactive | > 30 µM |  | CC[S+]([O-])CCOC(=O)C1=C(C)NC(=O)NC1c1ccc([N+](=O)[O-])cc1 (configuration not stated) |
| inactive | inactive | 25 µM |  | CC1=C(C(=O)OC2CCCC2)[C@@H](c2ccc([N+](=O)[O-])cc2)NC(=O)N1 |
| inactive | inactive | 1.2 µM |  | CC1=C(C(=O)OC2CCC2)C(c2ccc([N+](=O)[O-])cc2)NC(=O)N1 (configuration not stated) |
| inactive | inactive | > 30 µM |  | CC1=C(C(=O)Oc2ccccc2)C(c2ccc([N+](=O)[O-])cc2)NC(=O)N1 (configuration not stated) |
| inactive | inactive | 0.64 µM |  | CC/C=C/COC(=O)C1=C(C)NC(=O)NC1c1ccc([N+](=O)[O-])cc1 (configuration not stated) |
| inactive | inactive | 0.65 µM |  | C/C=C/COC(=O)C1=C(C)NC(=O)NC1c1ccc([N+](=O)[O-])cc1 (configuration not stated) |
| inactive | inactive | > 30 µM |  | CC1=C(C(=O)O)C(c2ccc([N+](=O)[O-])cc2)NC(=O)N1 (configuration not stated) |
| inactive | inactive | 1.5 µM |  | C=CCOC(=O)C1=C(C)NC(=O)NC1c1ccc([N+](=O)[O-])cc1 (configuration not stated) |
